Compounds with a hit are over-represented: about 2.1% of the library has one in this group of screens.
SMARCA2 act = SMARCA2 function activation, primary screen; MG213 cells, MMTV-luciferase reporter, dexamethasone, overnight; AID 652017; 370,000 tested, 1% active; activation, % at 9.1 µM; in the data active means activation above about 7.8%;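 further: 0% = vehicle wells and 100% = reference activator wells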
MC4R antag cAMP = human MC4R antagonism in cAMP assay | 360,000 tested, 0.48% active | MC4R-expressing cells, MTII-stimulated cAMP, LANCE TR-FRET | AID 540295 | inhibition, % at 6.5 µM;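 active means inhibition above its plate's cutoff, the mean of tested wells on that plate plus 3 SD, cut at about 29% in these data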;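 further: 0% = Melanotan II alone and 100% = Melanotan II plus saturating MCL0020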
Target sequence (P32245 whole entry, looked up): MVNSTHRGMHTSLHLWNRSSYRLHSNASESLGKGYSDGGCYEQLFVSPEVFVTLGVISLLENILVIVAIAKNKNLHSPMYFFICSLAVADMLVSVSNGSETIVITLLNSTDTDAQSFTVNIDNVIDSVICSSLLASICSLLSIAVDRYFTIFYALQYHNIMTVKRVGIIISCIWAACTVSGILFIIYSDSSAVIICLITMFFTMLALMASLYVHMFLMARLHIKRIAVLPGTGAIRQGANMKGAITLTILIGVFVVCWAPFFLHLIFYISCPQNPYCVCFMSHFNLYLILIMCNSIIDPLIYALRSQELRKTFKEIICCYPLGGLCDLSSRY
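Material: human MC4R-expressing U2OS cells. Probe or stimulus: Melanotan II challenge. Dosing: 6.5 µM single dose. Times: 30-min compound, 1-h challenge, 1-h detection, room temperature. Technique: TR-FRET with Eu-cAMP and labeled anti-cAMP, 671 nm. Replication: singlicate.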
MC4R ag barr = activates human MC4R beta-arrestin recruitment; AID 540308; 360,000 tested, 0.98% active; activation, % at 8.9 µM; U2OS MC4R beta-arrestin complementation, luminescence; percent of melanotan II response, DMSO zero; P32245;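 active means activation above a per-plate cutoff, the mean activation of sample wells on that plate plus 3 SD, cut at about 8% in these data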
F508del corr = CFTR F508del correction in bronchial cells; activity (quench increase), % at 7.58 µM; 350,000 tested, 0.36% active; CFBE cells, YFP halide quenching; stimulated with forskolin plus potentiator P3; % fluorescence drop versus neutral controls; AID 720511;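 active means mean added fluorescence quench of at least 8% versus neutral control, with both replicates also reaching 8%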;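 further: cells transiently co-express mutant CFTR-F508del with the halide-sensitive YFP; corrector assay measuring rescue of mutant channel to the surface after 24 h compound exposure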
MC4R barr conf = human MC4R beta-arrestin agonism confirmation | 2,400 tested, 31% active | shares compounds with MC4R ag barr | U2OS MC4R beta-arrestin recruitment, luminescence; scaled DMSO 0%, Melanotan II 100% | activation, % at 8.9 µM;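 active means mean activation across replicates above the hit cutoff set in the earlier primary screen, cut at about 8% in these data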
MOR DOR agonist = OPRM1-OPRD1 heterodimer agonism counter-screen. shares compounds with MC4R ag barr. U2OS PathHunter beta-arrestin, beta-gal luminescence; percent of deltorphin B response, DMSO zero. activation, % at 9.2 µM. 2,400 tested, 5.8% active. AID 602194;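 active means mean activation across replicates exceeds the hit threshold derived in the earlier primary screen, cut at about 18% in these data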;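 further: 100% = deltorphin B at 0.9 µM final and 0% = DMSO alone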
The depositor's hits bear a star; / = no result shown.

SMILES	SMARCA2 act	MC4R antag cAMP	MC4R ag barr	F508del corr	MC4R barr conf	MOR DOR agonist
O=C(C[C@H]1C=C[C@@H](NC(=O)NC2CCCCC2)[C@H](CO)O1)NCc1ccc(F)cc1	/	/	/	-2	/	/
COc1ccc(NC(=O)c2ccccc2NC(=O)CSc2ccc(Cl)cc2)cc1	1	-5	0	/	/	/
O=C(CCCCn1c(=O)c2ccccc2n(Cc2ccc(F)cc2Cl)c1=O)NCc1ccco1	0	5	11*	/	1	4
CCOC(=O)C(=CNc1ccc2c(c1)nnn2-c1ccc(Cl)cc1)C(=O)OCC	-1	11	22*	/	23*	4
O=C(CSC1=Nc2ccccc2C2CC=NN12)Nc1ccc(F)cc1Cl (configuration not stated)	-1	-16	26*	1	0	4
CO[C@H]1CN(C)C(=O)c2cc(NC(=O)C3CC3)ccc2OC[C@@H](C)N(C(=O)c2ccccc2)C[C@@H]1C	/	/	/	0	/	/
CCN(c1ccc(OC)cc1)S(=O)(=O)c1nnc(NC(=O)C2CCCCC2)s1	-3	4	12*	2	1	7
COc1ccc(CNC(=O)COC(=O)c2cc3ccccc3cc2O)cc1OC	-2	9	14*	-1	3	4
O=C(C[C@@H]1C=C[C@H](NC(=O)c2ccc(F)cc2)[C@H](CO)O1)NCc1ccncn1	/	/	/	0	/	/
Cc1ccc(-n2nnc3c(SCC(=O)NCc4ccco4)ncnc32)cc1	2	4	13*	/	1	5
O=C(C[C@@H]1CC[C@@H]2[C@H](COC[C@@H](O)CN2C(=O)c2ccccc2)O1)NCc1cccc(F)c1	/	/	/	-1	/	/
Cc1cccc(NC(=O)C2(C)CC3c4ccccc4C2c2ccccc23)c1 (configuration not stated)	-2	-2	17*	/	4	8
Clc1ccc(CN2CCc3c([nH]c4ccccc34)C2)cc1Cl	-3	8	15*	1	45*	23*
COc1ccc(NC(=O)Nc2ccc3c(c2)C(=O)N([C@H](C)CO)C[C@H](C)[C@H](CN(C)Cc2ccc4c(c2)OCO4)O3)cc1	/	/	/	3	/	/
C[C@@H]1CN([C@H](C)CO)C(=O)c2cc(C#CC3CCCC3)cnc2O[C@H]1CN(C)C(=O)Cc1ccccn1	/	/	/	4	/	/
CC(=O)NC(=S)Nc1ccc(NC(=O)COc2ccc(Cl)cc2Cl)cc1	-3	0	31*	/	4	8
COC(=O)COc1ccc2oc(=O)cc(-c3cc4ccccc4o3)c2c1	5	-11	16*	3	5	3
CSc1ccc(S(=O)(=O)NCC(=O)OCCOc2ccccc2)cc1[N+](=O)[O-]	4	0	-1	1	/	/
O=C(/C=C/Nc1ccc(F)c(F)c1)c1cccs1	4	-2	-1	1	/	/
O=C(Nc1nnc(CCc2ccccc2)s1)c1cccc(F)c1	1	8	14*	3	1	5
Cc1ccc(OCC(=O)NC(=S)Nc2cccc(NC(=O)c3ccc(Cl)cc3Cl)c2)cc1	-3	-4	22*	/	7	3
Cc1ccc(-c2ccc3c(c2)O[C@@H](CN(C)Cc2ccccn2)[C@@H](C)CN([C@@H](C)CO)S3(=O)=O)cc1	/	/	/	3	/	/
Cc1nn(Cc2ccccc2Cl)c(C)c1C(=O)NCCN1C(=O)S/C(=C\c2ccccc2)C1=O	0	-16	20*	-3	12*	5
O=C(Nc1ccc(Cl)cn1)c1cc2c(s1)-c1ccccc1OC2	1	7	9.8*	2	8.3*	3
COc1ccc(NC(=O)CN(C)CC(=O)Nc2ccc(Cl)c(S(=O)(=O)N(C)C)c2)cc1	-1	-2	-2	-1	/	/
SMILES	SMARCA2 act	MC4R antag cAMP	MC4R ag barr	F508del corr	MC4R barr conf	MOR DOR agonist
C=CCn1c(CCCOc2ccc(Cl)cc2Cl)nnc1SCC(=O)Nc1nccs1	-2	-6	9.7*	/	1	6
O=C(NC[C@H]1[C@@H](c2ccccc2)[C@@H](CO)N1Cc1ccccn1)NC1CCCC1	/	/	/	-5	/	/
CC(=O)Nc1cc(-c2ccc(F)cc2)cn2c(-c3ccc(F)c(Cl)c3)cnc12	-1	17	19*	-2	18*	5
Cc1c(CCOC(=O)c2ccc(Cl)cc2Cl)sc[n+]1CC(=O)c1ccc(Br)cc1	-1	8	28*	2	23*	23*
COC(=O)c1c(C)[nH]c(C(=O)CSc2ccc(Cl)cc2)c1C	2	8	29*	/	11*	6
CCc1c(C)[nH]c(C(=O)OCc2ccccc2)c1C	3	-1	10*	3	1	8
CN(C)S(=O)(=O)c1ccc(NC(=S)NC(=O)C2CCC2)cc1	1	5	2	-1	/	/
Cc1ccccc1OCc1nnc(SCC(=O)Nc2ccc3c(c2)OCO3)n1C	0	-3	-2	/	/	/
CCCCOC(=O)Cn1c(=O)n(CC(=O)OCCCC)c2ccccc21	1	3	0	/	/	/
COc1ccc(NC(=O)c2ccccc2NC(=O)CSc2ccccc2)cc1	0	1	13*	/	-1	5
CC(NC(=O)COC(=O)c1cc2ccccc2cc1O)c1ccccc1 (configuration not stated)	0	7	18*	-4	12*	7
C=CCN(CC=C)S(=O)(=O)c1ccc(NC(=S)NC(=O)/C=C/c2ccccc2)cc1	0	5	19*	/	6	2
COc1ccc(C(=O)NC(=S)N2CCNC(=O)C2)cc1Br	0	-2	-3	1	/	/
Cc1ccc(C(=O)N(Nc2nc3ccccc3s2)C(=O)c2ccc(C)cc2)cc1	3	8	25*	-1	14*	6
C=CCNC(=S)N/N=C/c1ccc(-c2ccc(Cl)cc2Cl)o1	-2	0	10*	-1	7	5
O=C1c2cccc3c([N+](=O)[O-])ccc(c23)C(=O)N1c1ccc(Cl)cn1	0	-19	1	/	/	/
Cc1cccc(NCC(=O)N/N=C\c2cccc(Oc3ccccc3)c2)c1	0	-2	12*	-3	3	4
CCCN(C)C[C@H]1Oc2cc(C#Cc3cccc(OC)c3)ccc2S(=O)(=O)N([C@@H](C)CO)C[C@H]1C	/	/	/	-2	/	/
CC(=O)c1c(C)[nH]c(C(=O)OCC(=O)NCCc2ccc(F)cc2)c1C	-1	4	0	/	/	/
Cc1cc(F)cc(-c2cc(C(=O)NCc3cccc(Cl)c3)[nH]n2)c1	-2	19	13*	1	2	7
COc1ccc(NC(=O)COC(=O)c2cc(SC)ccc2Cl)c(OC)c1	-6	7	22*	/	9.1*	12
COC(=O)c1cccc(NC(=O)c2nn(C(C)C)c(=O)c3ccccc23)c1	-3	3	14*	/	0	3
COc1ccc(-c2noc(N3CCC(C(=O)Nc4ccc(OC)c(OC)c4)CC3)n2)cc1	5	7	13*	2	0	5
